Reference: ChEMBL document CHEMBL2176986, “Selective and potent urea inhibitors of cryptosporidium parvum inosine 5'-monophosphate dehydrogenase” (J Med Chem, 2012)
pEC50, pIC50: −log10 of the molar value.

Columns and labels:
[1] = target: T1, Inosine-5'-monophosphate dehydrogenase (Cryptosporidium parvum, UniProt Q8T6T2); assay: Inhibition of Cryptosporidium parvum recombinant IMPDH expressed in Escherichia coli assessed as production of NADH in presence of 0.05% fatty acid free BSA incubated for 5 mins by fluorescence based assay
T1 sequence (Q8T6T2 whole entry): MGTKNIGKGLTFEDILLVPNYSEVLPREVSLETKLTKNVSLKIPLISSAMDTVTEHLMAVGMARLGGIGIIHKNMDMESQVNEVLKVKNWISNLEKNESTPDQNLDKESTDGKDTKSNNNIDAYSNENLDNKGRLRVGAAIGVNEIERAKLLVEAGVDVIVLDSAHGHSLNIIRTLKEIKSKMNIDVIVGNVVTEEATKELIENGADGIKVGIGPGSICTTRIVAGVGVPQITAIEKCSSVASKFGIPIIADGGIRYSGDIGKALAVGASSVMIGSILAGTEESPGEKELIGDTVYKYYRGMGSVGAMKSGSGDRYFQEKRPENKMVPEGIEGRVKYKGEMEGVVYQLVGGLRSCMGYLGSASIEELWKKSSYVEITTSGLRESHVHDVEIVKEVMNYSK
Procedure, shortened: (§1)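 Recombinant CpIMPDH purified from E. coli, 10 nM, preincubated with inhibitor 5 min at room temperature before substrates added. NADH formation followed by fluorescence. Line 3 also includes 0.05% fatty-acid-free BSA.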

[2] = target: T1, Inosine-5'-monophosphate dehydrogenase; assay: Inhibition of Cryptosporidium parvum recombinant IMPDH expressed in Escherichia coli assessed as production of NADH incubated for 5 mins by fluorescence based assay; procedure, shortened: as §1
[3] = system: Toxoplasma gondii; assay: Selectivity ratio of EC50 of wild type Toxoplasma gondii to EC50 of Toxoplasma gondii expressing Cryptosporidium parvum IMPDH
Procedure, shortened: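 Selectivity is the EC50 against wild-type RH T. gondii divided by the EC50 against the CpIMPDH-dependent strain. Both were measured by daily YFP fluorescence of parasites on hTERT human foreskin fibroblasts over 6-7 days, with inhibition taken in exponential growth.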

[4] = system: Toxoplasma gondii; assay: Toxicity against wild type Toxoplasma gondii expressing yellow fluorescent protein infected in human TERT immobilized human foreskin fibroblasts assessed as parasite growth inhibition for 6 to 7 days by fluorescence based assay; assay type: organism-based
Procedure, shortened: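 Parasite lines carrying yellow fluorescent protein were grown on hTERT-immortalized human foreskin fibroblasts. One line depends on C. parvum IMPDH (Toxo/CpIMPDH). The other is wild-type strain RH, which has its own eukaryotic IMPDH. Growth inhibition was taken on a day within exponential growth.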

[5] = system: Toxoplasma gondii; assay: Antiparasitic activity against Toxoplasma gondii expressing Cryptosporidium parvum IMPDH and co-expressing yellow fluorescent protein infected to human TERT immobilized human foreskin fibroblasts assessed as parasite growth inhibition for 6 to 7 days by fluorescence based assay; assay type: functional, organism-based
Procedure, shortened: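 Parasite lines carrying yellow fluorescent protein were grown on hTERT-immortalized human foreskin fibroblasts. One line depends on C. parvum IMPDH (Toxo/CpIMPDH). The other is wild-type strain RH, which has its own eukaryotic IMPDH. Fluorescence (Ex 485, Em 530) was read daily for 6-7 days. Growth inhibition was taken on a day within exponential growth.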

[6] = target: Inosine-5'-monophosphate dehydrogenase 2 (Homo sapiens, UniProt P12268); assay: Inhibition of human IMPDH 2

Compound | pIC50 [1] | pIC50 [2] | Ratio EC50 [3] | pEC50 [4] | pEC50 [5] | pIC50 [6]
C=C(C)c1cccc(C(C)(C)NC(=O)N(C)c2ccc(Cl)cc2)c1 | 5.30 | 6.05 | – | – | – | –
CO/N=C(\C)c1cccc(C(C)(C)NC(=O)Nc2ccc(Cl)c(C(N)=O)c2)c1 | 8.30 | 8.30 | >120 | < 4.60 | 6.70 | –
C/C(=N\O)c1cccc(C(C)(C)NC(=O)Nc2ccc3ccccc3c2)c1 | 8.64 | 9.00 | 63 | 5.30 | 7.10 | –
C=C(C)c1cccc(C(C)(C)NC(=O)Nc2ccc3ncccc3c2)c1 | 8.40 | 8.74 | – | 5.12 | 7.70 | ≤ 5.30
C=C(C)c1cccc(C(C)(C)NC(=O)Nc2ccc3c(c2)OCCO3)c1 | 6.96 | 8.14 | 50 | 5.10 | 6.70 | ≤ 5.30
C=C(C)c1cccc(C(C)(C)NC(=O)Nc2ccc(Cl)c(C(=O)NC)c2)c1 | 7.85 | 8.15 | 100 | 4.72 | 6.74 | ≤ 5.30
CC(=O)c1cccc(C(C)(C)NC(=O)Oc2ccc(Cl)cc2)c1 | – | < 5.30 | – | – | – | –
C=C(C)c1cccc(C(C)(C)NC(=O)Nc2ccc(Cl)c(OC)c2)c1 | 8.30 | 8.89 | 127 | 5.64 | 7.74 | ≤ 5.30
C=C(C)c1cccc(C(C)(C)NC(=O)Nc2cccc3ccccc23)c1 | – | < 5.30 | – | – | – | ≤ 5.30
CC(=O)c1cccc(C(C)(C)NC(=O)Nc2ccc(Cl)cc2)c1 | 7.19 | 7.41 | – | – | – | –
CC(=O)c1cccc(C(C)(C)NC(=O)Nc2ccc(Cl)c(C(F)(F)F)c2)c1 | 7.70 | 8.05 | 16 | 5.49 | 6.70 | –
CC(=O)c1cccc(C(C)(C)NC(=O)Cc2ccc(Cl)cc2)c1 | – | < 5.30 | – | – | – | –
CC(=O)c1cccc(CNC(=O)Nc2ccc(Cl)cc2)c1 | – | 5.30 | 0.6 | 5.15 | 4.96 | –
C=C(C)c1cccc(C(C)(C)NC(=O)Nc2ccc(OC)cc2)c1 | 7.68 | 8.05 | – | – | – | ≤ 5.30
C=C(C)c1cccc(C(C)(C)NC(=O)Nc2ccc3ccccc3c2)c1 | 7.40 | 8.68 | >120 | < 4.60 | 6.70 | ≤ 5.30
CC(C)c1cccc(C(C)(C)NC(=O)Nc2ccc3ccccc3c2)c1 | – | < 5.30 | – | – | – | –
C=C(C)c1cccc(C(C)(C)NC(=O)Nc2ccc3[nH]c(=O)[nH]c3c2)c1 | – | 6.47 | – | – | – | < 5.30

Compound | pIC50 [1] | pIC50 [2] | Ratio EC50 [3] | pEC50 [4] | pEC50 [5] | pIC50 [6]
CC(O)c1cccc(C(C)(C)NC(=O)Nc2ccc(Cl)cc2)c1 (configuration not stated) | 6.92 | 7.10 | – | 4.72 | 6.05 | –
C=C(C)c1cccc(C(C)(C)NC(=O)Nc2ccc(C(C)(C)C)cc2)c1 | – | < 5.30 | 3 | 4.70 | 5.14 | ≤ 5.30
C=C(C)c1cccc(C(C)(C)NC(=O)Nc2ccc(Cl)cc2)c1 | 7.43 | 7.70 | >140 | < 4.60 | 6.74 | ≤ 5.30
CC(C)(NC(=O)Nc1ccc2[nH]c(=O)[nH]c2c1)c1ccccc1 | – | < 5.30 | – | – | – | –
CC(=O)c1cccc(C(C)(C)OC(=O)Nc2ccc(Cl)cc2)c1 | 6.92 | 7.05 | – | – | – | –
NC(=O)c1cc(NC(=O)NC2(c3cccc(-c4ccccc4)c3)CC2)ccc1Cl | 7.05 | 7.40 | 15 | 5.05 | 6.22 | –
CO/N=C(\C)c1cccc(C(C)(C)NC(=O)Nc2ccc3ccccc3c2)c1 | 7.89 | 8.80 | – | – | 7.89 | –
C=C(C)c1cccc(C(C)(C)NC(=O)Nc2ccc(Cl)c(C(=O)N(C)C)c2)c1 | 7.93 | 8.10 | 100 | 5.05 | 7.05 | ≤ 5.30
C=C(C)c1cccc(C(C)(C)NC(=O)Nc2ccc(Cl)c(C(F)(F)F)c2)c1 | 7.70 | 8.40 | – | – | – | ≤ 5.30
CC(C)(NC(=O)Nc1ccc(Cl)cc1)c1ccc(-c2ccccc2)cc1 | – | < 5.30 | – | – | – | –
C=C(C)c1cccc(C(C)(C)NC(=O)Nc2cccc(Cl)c2)c1 | 6.48 | 7.15 | 1 | 6.40 | 6.42 | ≤ 5.30
C=C(C)c1cccc(C(C)(C)NC(=O)Nc2ccc3ccccc3n2)c1 | 5.96 | 6.60 | 0.9 | 5.52 | 5.47 | ≤ 5.30
C=C(C)c1cccc(C(C)(C)NC(=O)Nc2ccc(Cl)c(Cl)c2)c1 | 7.30 | 8.22 | 20 | 5.40 | 6.66 | ≤ 5.30
C=C(C)c1cccc(C(C)(C)NC(=O)Nc2ccc(Br)cc2)c1 | 7.70 | 8.00 | >120 | < 4.60 | 6.70 | ≤ 5.30
CC(=O)c1cccc(C(C)NC(=O)Nc2ccc(Cl)cc2)c1 (configuration not stated) | 6.96 | 7.15 | – | 5.10 | 5.64 | –
C=C(C)c1cccc(C(C)(C)NC(=O)Nc2ccccc2Cl)c1 | – | < 5.30 | – | – | – | ≤ 5.30
CC(C)(NC(=O)Nc1ccc(Cl)c(C(N)=O)c1)c1cccc(-c2ccccc2)c1 | 7.85 | 8.40 | – | 5.22 | 6.68 | –
